Laboratory results reported in ChEMBL document CHEMBL2434878, “Synthesis and antimycobacterial activity of analogues of the bioactive natural products sampangine and cleistopholine” (Eur J Med Chem, 2013).
Converted amounts (≈) assume the structure as drawn.

What was measured:
[1] = tested on: Mycobacterium tuberculosis; experiment: Antimicrobial activity against Mycobacterium tuberculosis H37Rv ATCC 27294 expressing luciferase reporter gene assessed as reduction in bacterial count after 6 days by luminometry; assay type: functional; details: H37Rv ATCC 27294, 144 h
Method in brief: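 MIC by serial dilution in the 6-day luminescent H37Rv assay (7H9-10% FCS, 50,000 RLU/ml inoculum, triplicate wells, n-decanal read-out). MIC is the concentration giving at least one log10 reduction in signal versus the untreated control.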

[2] = tested on: Mycobacterium intracellulare; experiment: Antimicrobial activity against Mycobacterium intracellulare; assay type: functional
[3] = tested on: Mycobacterium tuberculosis; experiment: Antimicrobial activity against Mycobacterium tuberculosis H37Rv ATCC 27294 expressing luciferase reporter gene assessed as growth inhibition at 10 uM after 6 days by luminometry relative to control; assay type: functional; details: H37Rv ATCC 27294, 144 h, read-out: GI
Method in brief: (§1)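 Single-concentration screen of the luminescent H37Rv reporter strain in 7H9-10% FCS, inoculated at 50,000 RLU/ml, 6 days at 37 °C. Luminescence was read after n-decanal addition. Percent inhibition is versus the untreated culture, as the mean of triplicate cultures.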

[4] = tested on: Mycobacterium tuberculosis; experiment: Antimicrobial activity against Mycobacterium tuberculosis H37Rv ATCC 27294 expressing luciferase reporter gene assessed as growth inhibition at 1 uM after 6 days by luminometry relative to control; assay type: functional; details: H37Rv ATCC 27294, 144 h, read-out: GI; method in brief: as §1
[5] = tested on: Mycobacterium tuberculosis; experiment: Antimicrobial activity against Mycobacterium tuberculosis H37Rv ATCC 27294 expressing luciferase reporter gene assessed as growth inhibition after 6 days by luminometry; assay type: functional; details: H37Rv ATCC 27294, 144 h
Method in brief: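 Luminescent H37Rv (pSMT1, V. harveyi luciferase) was declumped by filtration, adjusted to 50,000 RLU/ml in 7H9-10% FCS, and exposed to serial compound dilutions in triplicate for 6 days at 37 °C. Light was read for 10 s after adding 1% n-decanal. GI50 is the concentration giving 50% growth reduction versus untreated culture.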

[6] = tested on: Mycobacterium tuberculosis; experiment: Antimicrobial activity against Mycobacterium tuberculosis H37Rv ATCC 27294 expressing luciferase reporter gene assessed as growth inhibition at 0.1 uM after 6 days by luminometry relative to control; assay type: functional; details: H37Rv ATCC 27294, 144 h, read-out: GI; method in brief: as §1
[7] = tested on: Mycobacterium tuberculosis; experiment: Antimicrobial activity against Mycobacterium tuberculosis H37Rv ATCC 27294 expressing luciferase reporter gene infected in mouse J774 macrophages assessed as intracellular growth inhibition at 0.5 uM after 4 days by luminometry relative to untreated control; assay type: functional; details: H37Rv ATCC 27294, J774, 96 h, read-out: GI
Method in brief: (§2)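 J774.A1 murine macrophages were seeded at 40,000 cells/well, recovered overnight and infected with luminescent H37Rv. From 24 h post-infection, cells were treated for 4 days in DMEM with penicillin and fungizone, without gentamicin. Growth was read by luminescence after 1% n-decanal and expressed as percent inhibition versus untreated, in triplicate. Macrophage viability was checked by trypan blue.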

[8] = tested on: Mycobacterium tuberculosis; experiment: Antimicrobial activity against Mycobacterium tuberculosis H37Rv ATCC 27294 expressing luciferase reporter gene infected in mouse J774 macrophages assessed as intracellular growth inhibition at 2 uM after 4 days by luminometry relative to untreated control; assay type: functional; details: H37Rv ATCC 27294, J774, 96 h, read-out: GI; method in brief: as §2
[9] = Genotoxicity in human HepG2/C3A cells assessed as genomic DNA fragmentation at 10 uM after 24 hrs by comet assay; assay type: toxicity, cell-based
Method in brief: (§3)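 Alkaline comet assay: C3A cells at 100,000/well recovered overnight, then 24 h at 37 °C, 5% CO2 with serial dilutions from DMSO stock in DMEM + 10% FCS. Cells embedded in low-melting agarose, lysed 1 h, electrophoresed 20 min at 300 mA, neutralized, gel red stained. Tail DNA as % of head + tail DNA by fluorescence microscopy; Mann–Whitney test.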

[10] = tested on: Mycobacterium avium subsp. paratuberculosis; experiment: Antimicrobial activity against Mycobacterium avium subsp. paratuberculosis ATCC 15769 expressing luciferase reporter gene assessed as growth inhibition after 6 days by luminometry; assay type: functional; details: ATCC 15769, 144 h
[11] = Cytotoxicity against human HepG2/C3A cells after 24 hrs by neutral red dye uptake assay; assay type: cell-based
[12] = tested on: Mycobacterium ulcerans; experiment: Antimicrobial activity against Mycobacterium ulcerans 1615 expressing luciferase reporter gene assessed as growth inhibition after 6 days by luminometry; assay type: functional; details: Mycobacterium ulcerans, 1615, 144 h
Method in brief: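 Luminescent M. ulcerans 1615 carrying pSMT1 luciferase plasmid, grown at 32 °C in 7H9 with 10% OADC and 0.2% glycerol. Serial dilutions from 10 mM DMSO stocks in 7H9 + 10% FCS; bacteria dosed at 50,000 RLU/ml, triplicate wells. After 6 days, light read over 10 s following 1% n-decanal in ethanol. GI50 taken at 50% growth reduction versus untreated culture.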

[13] = Genotoxicity in human HepG2/C3A cells assessed as genomic DNA fragmentation at 1 to 3 uM after 24 hrs by comet assay; assay type: toxicity, cell-based; method in brief: as §3
[14] = Antimicrobial activity against Mycobacterium avium subsp. avium ATCC 19698 expressing luciferase reporter gene assessed as growth inhibition after 6 days by luminometry; assay type: functional; details: ATCC 19698, 144 h
[15] = Therapeutic index, ratio of IC50 for human HepG2/C3A cells to GI50 for Mycobacterium tuberculosis H37Rv ATCC 27294; assay type: cell-based; details: read-out: TI
Method in brief: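 TI is NI50/GI50. NI50 came from a neutral red uptake assay in C3A hepatocytes (40,000 cells/well, 24 h exposure at 37 °C, 3 h dye, OD 530 nm with 620 nm reference): the concentration reducing dye uptake by 50%. GI50 came from the 6-day luminescent H37Rv assay.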

[16] = tested on: Mycobacterium tuberculosis; experiment: Antimicrobial activity against Mycobacterium tuberculosis H37Rv ATCC 27294 expressing luciferase reporter gene infected in mouse J774 macrophages assessed as intracellular growth inhibition at 1 uM after 4 days by luminometry relative to untreated control; assay type: functional; details: H37Rv ATCC 27294, J774, 96 h, read-out: GI; method in brief: as §2
[17] = tested on: Mycolicibacterium aurum; experiment: Antimicrobial activity against Mycobacterium aurum A+; assay type: functional

SMILES	MIC90 [1] [µM]	MIC [2] [µg/mL]	inhibition of growth at 10 µM [3] [%]	inhibition of growth at 1 µM [4] [%]	GI50 [5] [µM]	inhibition of growth at 0.1 µM [6] [%]	inhibition of growth at 0.5 µM [7] [%]	inhibition of growth at 2 µM [8] [%]	Activity [9]	GI50 [10] [µM]	IC50 [11] [µM]	GI50 [12] [µM]	Activity [13]	GI50 [14] [µM]	selectivity ratio [15]	inhibition of growth at 1 µM [16] [%]	MIC [17] [µg/mL]
CO[C@H]1/C=C/O[C@@]2(C)Oc3c(C)c(O)c4c(O)c(c(/C=N/N5CCN(C)CC5)c(O)c4c3C2=O)NC(=O)/C(C)=C\C=C\[C@H](C)[C@H](O)[C@@H](C)[C@@H](O)[C@@H](C)[C@H](OC(C)=O)[C@@H]1C [RIFAMPIN]	0.12 (≈ 0.0988 µg/mL)	0.5 (≈ 0.608 µM)	100	100	0.03	99	–	–	–	–	–	–	–	–	–	–	–
COc1ccc(-c2cc3c(c(/C=C/N(C)C)n2)C(=O)c2ccccc2C3=O)cc1	0.88 (≈ 0.338 µg/mL)	–	100	100	0.36	42	9.3	47.1	Non-toxic	3.06	33.3	7.65	Non-toxic	2.98	92.5	26.3	–
COc1ccc(-c2cc3c4c(nccc4n2)-c2ccccc2C3=O)cc1	0.92 (≈ 0.311 µg/mL)	–	100	99	0.37	81	10	51.5	Toxic	2.54	> 50	8.56	Non-toxic	3.56	> 135	38.5	–
CN[C@@H]1[C@H](O[C@H]2[C@H](O[C@H]3[C@H](O)[C@@H](O)[C@H](N=C(N)N)[C@@H](O)[C@@H]3N=C(N)N)O[C@@H](C)[C@]2(O)C=O)O[C@@H](CO)[C@H](O)[C@H]1O [STREPTOMYCIN]	–	2 (≈ 3.44 µM)	–	–	–	–	–	–	–	–	–	–	–	–	–	–	–
O=C1c2cccnc2-c2nccc3c2c1nc1ccccc13 [ASCIDIDEMIN]	–	–	–	–	–	–	–	–	–	–	–	–	–	–	–	–	0.25 (≈ 0.882 µM)
CCc1ccnc2c1C(=O)c1ccccc1C2=O	–	12.5 (≈ 52.7 µM)	–	–	–	–	–	–	–	–	–	–	–	–	–	–	–
COc1ccc(-c2cc(O)c3c(c2)C(=O)c2ccccc2C3=O)cc1	0.92 (≈ 0.304 µg/mL)	–	100	92	0.45	35	21.6	42.3	Toxic	3.52	1.87	7.55	Non-toxic	3.01	4.2	27.6	–
CCOc1nc2c3c(ncc(Br)c3c1Br)-c1ccccc1C2=O	–	25 (≈ 57.6 µM)	–	–	–	–	–	–	–	–	–	–	–	–	–	–	–
